Results from different studies.
Each line is one published result; the experiments were not run side by side.

O=C(Nc1ccc(Br)cc1)N1CCC(n2c(=O)[nH]c3c(Br)cccc32)CC1
IC50 (SMUG1 (Homo sapiens, UniProt Q53HV7); enzyme activity; inhibitor): > 100000 nM

O=C1N[C@H](C(=O)O)CS1
IC50 (Hydroxycarboxylic acid receptor 2 (HCAR2, Homo sapiens, UniProt Q8TDS4); ligand displacement; radioligand; cell membranes): ~900000 nM

O=C(Nc1ccc(-c2nc(-c3ccc(F)cc3)no2)cc1)C1CC(=O)N(Cc2cccnc2)C1 (stereo not shown)
IC50 (Relaxin-3 receptor 1 (RXFP3, Homo sapiens, UniProt Q9NSD7); cAMP; antagonist; TR-FRET): 2670 nM

Cc1cc(Nc2cc(CN3CCOCC3)c3nc(C)c(Cc4ccc(Cl)cc4F)n3n2)n[nH]1
IC50 (Muscle, skeletal receptor tyrosine-protein kinase (MUSK, Homo sapiens, UniProt O15146); enzyme activity; inhibitor; TR-FRET): 147 nM

C=CC(=O)Nc1cc(Nc2nccc(-c3cn(C4CC4)c4ccccc34)n2)c(OC)cc1N(C)CCN(C)C
IC50 (Epidermal growth factor receptor (EGFR, Homo sapiens, UniProt P00533, D761Y); enzyme activity; inhibitor; TR-FRET): 0.84 nM

CCOC(F)(F)c1nnc2cnc(-c3cnc(OCC(F)(F)F)c(F)c3)cn12
IC50 (Sodium channel protein type 8 subunit alpha (Rattus norvegicus, UniProt O88420); ion current; inhibitor; patch clamp): 180 nM

Cc1ccc(COc2ccc3c(c2)NC(=C(C#N)C(=O)c2ccc(Cl)cc2Cl)NC3=O)cc1
IC50 (Cytoplasmic dynein 2 heavy chain 1 (DYNC2H1, Homo sapiens, UniProt Q8NCM8); ATPase activity; inhibitor): 11000 nM

CNc1nc(C)nc(N[C@H]2CCC[C@@H](C(=O)NCc3ccc(C#N)cc3C(F)(F)F)C2)n1
IC50 (Bifunctional epoxide hydrolase 2 (Ephx2, Mus musculus, UniProt P34914); enzyme activity; inhibitor): 4 nM

COc1ccc(-c2coc3cc(O)c(CC=C(C)C)c(O)c3c2=O)c(O)c1
IC50 (Beta-secretase 1 (BACE1, Homo sapiens, UniProt P56817); enzyme activity; inhibitor): 42000 nM

NS(=O)(=O)c1cc2c(cc1C(F)(F)F)NC(Cc1ccccc1)NS2(=O)=O (stereo not shown)
IC50 (Delta-aminolevulinic acid dehydratase (Homo sapiens, UniProt P13716, C162A/K59N); enzyme activity; inhibitor; absorbance; pH 8; with preincubation): 130000 nM

CC(C)C[C@H](NC(=O)[C@H](Cc1ccccc1)NC(=O)[C@@H](N)Cc1ccc(O)cc1)C(=O)N[C@@H](Cc1ccccc1)C(=O)N[C@@H](CCCNC(=N)N)C(=O)N1CCC[C@H]1C(=O)N[C@@H](CCCNC(=N)N)C(=O)N[C@@H](CC(N)=O)C(N)=O
IC50 (Neuromedin-U receptor 2 (Mus musculus, UniProt Q8BZ39); ligand displacement; radioligand): 0.0912 nM

Cc1ncsc1-c1ccc(CNC(=O)[C@@H]2C[C@H](O)CN2C(=O)[C@@H](NC(=O)C2(F)CC2)C(C)(C)C)c(OCCOc2ccc(CN3CCN(c4cc(-c5ccccc5O)nnc4N)CC3)cc2)c1
IC50 (SWI/SNF-related matrix-associated actin-dependent regulator of chromatin subfamily A member 2, bromodomain (SMARCA2, Homo sapiens, UniProt P51531); ligand displacement; TR-FRET): 670 nM

CN1CCN(c2ccc(Nc3ncc4cc(C#N)c(=O)n(C5CCCC5)c4n3)cc2)CC1
IC50 (Proto-oncogene tyrosine-protein kinase ROS (ROS1, Homo sapiens, UniProt P08922); enzyme activity; inhibitor): 2250 nM

C[C@]1(C(=O)[C@H](CC2CCCCC2)NC(=O)[C@@H]2COCCCCCC(=O)N3CCC[C@H]3C(=O)N2)CO1
IC50 (Proteasome Macropain subunit MB1 (PSMB5, Homo sapiens, UniProt P28074); enzyme activity; inhibitor; fluorescence): > 10000 nM

C[C@@H]1COCCN1c1nc(-c2cnc(N)nc2C(F)F)nc(N2CCOCC2)n1
IC50 (Serine/threonine-protein kinase mTOR (MTOR, Homo sapiens, UniProt P42345); ligand displacement; TR-FRET): 32.4 nM

O=C(Nc1ccn(Cc2ccc(O)cc2C(F)(F)F)n1)c1c(F)cccc1F
IC50 (Short transient receptor potential channel 6 (TRPC6, Homo sapiens, UniProt Q9Y210); ion current; inhibitor): > 10000 nM

Cc1ccc(NC(=O)c2ccc(C)c(C(F)(F)F)c2)cc1C#Cc1nn(C2CCC(O)CC2)c2ncnc(N)c12 (stereo not shown)
IC50 (Ephrin type-B receptor 2 (EPHB2, Homo sapiens, UniProt P29323); enzyme activity; inhibitor; radiometric): 33 nM

CCOC(=O)c1nn(C(=O)C2CC2)c2ccccc2c1=O
IC50 (Neutrophil elastase (ELANE, Homo sapiens, UniProt P08246); enzyme activity; inhibitor; fluorescence): 580 nM

CC(=O)N[C@H]1CSSC[C@@H](C(=O)N[C@H](Cc2c[nH]c3ccccc23)C(N)=O)NC(=O)[C@H](Cc2ccccc2)NC(=O)[C@H](CCCNC(=N)N)NC1=O
IC50 (Melanocortin receptor 3 (MC3R, Homo sapiens, UniProt P41968); ligand displacement; radioligand): 1500 nM
